Laboratory results published in ChEMBL document CHEMBL2417539, “1-substituted (Dibenzo[b,d]thiophen-4-yl)-2-morpholino-4H-chromen-4-ones endowed with dual DNA-PK/PI3-K inhibitory activity” (J Med Chem, 2013).

Experiments:
[1] = biological target: Serine/threonine-protein kinase mTOR (Homo sapiens, UniProt P42345); assay: Inhibition of mTOR (unknown origin)
[2] = biological target: Serine-protein kinase ATM (Homo sapiens, UniProt Q13315); assay: Inhibition of ATM (unknown origin)
[3] = biological target: Serine/threonine-protein kinase ATR (Homo sapiens, UniProt Q13535); assay: Inhibition of ATR (unknown origin)
[4] = biological target: T1, Phosphatidylinositol 4,5-bisphosphate 3-kinase catalytic subunit delta isoform (Homo sapiens, UniProt O00329); assay: Inhibition of PI-3K delta (unknown origin)
T1 sequence (O00329 whole entry): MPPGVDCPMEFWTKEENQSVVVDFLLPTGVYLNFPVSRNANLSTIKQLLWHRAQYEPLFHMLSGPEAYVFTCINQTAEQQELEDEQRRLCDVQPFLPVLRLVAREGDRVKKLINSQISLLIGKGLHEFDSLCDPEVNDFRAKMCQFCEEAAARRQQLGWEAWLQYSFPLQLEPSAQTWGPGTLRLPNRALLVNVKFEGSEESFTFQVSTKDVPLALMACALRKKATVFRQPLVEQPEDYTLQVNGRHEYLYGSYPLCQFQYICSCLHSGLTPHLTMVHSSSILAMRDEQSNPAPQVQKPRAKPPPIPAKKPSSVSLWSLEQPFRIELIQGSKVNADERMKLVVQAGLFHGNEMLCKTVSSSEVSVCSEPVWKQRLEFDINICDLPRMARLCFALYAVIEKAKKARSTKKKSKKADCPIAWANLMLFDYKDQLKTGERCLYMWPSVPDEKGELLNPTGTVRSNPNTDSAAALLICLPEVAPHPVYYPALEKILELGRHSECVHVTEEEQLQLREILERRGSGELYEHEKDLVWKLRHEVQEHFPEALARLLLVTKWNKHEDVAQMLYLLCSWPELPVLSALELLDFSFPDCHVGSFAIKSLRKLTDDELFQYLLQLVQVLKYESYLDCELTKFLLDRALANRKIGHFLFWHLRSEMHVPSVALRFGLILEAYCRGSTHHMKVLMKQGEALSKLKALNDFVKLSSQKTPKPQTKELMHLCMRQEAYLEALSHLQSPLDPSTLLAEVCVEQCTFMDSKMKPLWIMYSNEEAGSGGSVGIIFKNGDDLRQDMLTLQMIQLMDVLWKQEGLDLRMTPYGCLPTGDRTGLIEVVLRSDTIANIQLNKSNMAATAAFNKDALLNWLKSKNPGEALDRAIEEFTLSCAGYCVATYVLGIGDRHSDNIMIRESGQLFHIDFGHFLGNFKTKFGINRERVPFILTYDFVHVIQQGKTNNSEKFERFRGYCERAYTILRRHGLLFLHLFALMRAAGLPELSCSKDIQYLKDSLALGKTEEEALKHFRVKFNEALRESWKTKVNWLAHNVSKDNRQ

[5] = Fraction unbound in human Plasma; format: ADME, cell-free
[6] = biological target: T2, DNA-dependent protein kinase catalytic subunit (Homo sapiens, UniProt P78527); assay: Inhibition of human DNA-PK using GST-tagged p53N66 as substrate after 1 hr by ELISA-based chemiluminiscence assay
[7] = biological target: T2, DNA-dependent protein kinase catalytic subunit; assay: Inhibition of DNA-PK autophosphorylation at S2056 in human HeLa cells; format: cell-based
HeLa [8] = assay: Antiproliferative activity against human HeLa cells assessed as cell survival ratio at 0.1 uM treated 1 hr before 2Gy ionizing radiation measured after 6 to 8 days by DMR clonogenic assay; format: functional
Outline: (§1)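 HeLa cells seeded in 6-well dishes, incubated overnight at 37 °C/5% CO2, pre-treated 1 h with vehicle or inhibitor (0.1 or 0.5 μM), then given 2 Gy X-ray IR and held overnight. Medium then replaced without compound and culture continued 6-8 days. Colonies Giemsa-stained and counted automatically. DMR = % survival (vehicle, 2 Gy) / % survival (compound, 2 Gy).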

HeLa [9] = assay: Antiproliferative activity against human HeLa cells assessed as cell survival ratio at 0.5 uM treated 1 hr before 2Gy ionizing radiation measured after 6 to 8 days by DMR clonogenic assay; format: functional; outline: as §1

T2 sequence (P78527 whole entry): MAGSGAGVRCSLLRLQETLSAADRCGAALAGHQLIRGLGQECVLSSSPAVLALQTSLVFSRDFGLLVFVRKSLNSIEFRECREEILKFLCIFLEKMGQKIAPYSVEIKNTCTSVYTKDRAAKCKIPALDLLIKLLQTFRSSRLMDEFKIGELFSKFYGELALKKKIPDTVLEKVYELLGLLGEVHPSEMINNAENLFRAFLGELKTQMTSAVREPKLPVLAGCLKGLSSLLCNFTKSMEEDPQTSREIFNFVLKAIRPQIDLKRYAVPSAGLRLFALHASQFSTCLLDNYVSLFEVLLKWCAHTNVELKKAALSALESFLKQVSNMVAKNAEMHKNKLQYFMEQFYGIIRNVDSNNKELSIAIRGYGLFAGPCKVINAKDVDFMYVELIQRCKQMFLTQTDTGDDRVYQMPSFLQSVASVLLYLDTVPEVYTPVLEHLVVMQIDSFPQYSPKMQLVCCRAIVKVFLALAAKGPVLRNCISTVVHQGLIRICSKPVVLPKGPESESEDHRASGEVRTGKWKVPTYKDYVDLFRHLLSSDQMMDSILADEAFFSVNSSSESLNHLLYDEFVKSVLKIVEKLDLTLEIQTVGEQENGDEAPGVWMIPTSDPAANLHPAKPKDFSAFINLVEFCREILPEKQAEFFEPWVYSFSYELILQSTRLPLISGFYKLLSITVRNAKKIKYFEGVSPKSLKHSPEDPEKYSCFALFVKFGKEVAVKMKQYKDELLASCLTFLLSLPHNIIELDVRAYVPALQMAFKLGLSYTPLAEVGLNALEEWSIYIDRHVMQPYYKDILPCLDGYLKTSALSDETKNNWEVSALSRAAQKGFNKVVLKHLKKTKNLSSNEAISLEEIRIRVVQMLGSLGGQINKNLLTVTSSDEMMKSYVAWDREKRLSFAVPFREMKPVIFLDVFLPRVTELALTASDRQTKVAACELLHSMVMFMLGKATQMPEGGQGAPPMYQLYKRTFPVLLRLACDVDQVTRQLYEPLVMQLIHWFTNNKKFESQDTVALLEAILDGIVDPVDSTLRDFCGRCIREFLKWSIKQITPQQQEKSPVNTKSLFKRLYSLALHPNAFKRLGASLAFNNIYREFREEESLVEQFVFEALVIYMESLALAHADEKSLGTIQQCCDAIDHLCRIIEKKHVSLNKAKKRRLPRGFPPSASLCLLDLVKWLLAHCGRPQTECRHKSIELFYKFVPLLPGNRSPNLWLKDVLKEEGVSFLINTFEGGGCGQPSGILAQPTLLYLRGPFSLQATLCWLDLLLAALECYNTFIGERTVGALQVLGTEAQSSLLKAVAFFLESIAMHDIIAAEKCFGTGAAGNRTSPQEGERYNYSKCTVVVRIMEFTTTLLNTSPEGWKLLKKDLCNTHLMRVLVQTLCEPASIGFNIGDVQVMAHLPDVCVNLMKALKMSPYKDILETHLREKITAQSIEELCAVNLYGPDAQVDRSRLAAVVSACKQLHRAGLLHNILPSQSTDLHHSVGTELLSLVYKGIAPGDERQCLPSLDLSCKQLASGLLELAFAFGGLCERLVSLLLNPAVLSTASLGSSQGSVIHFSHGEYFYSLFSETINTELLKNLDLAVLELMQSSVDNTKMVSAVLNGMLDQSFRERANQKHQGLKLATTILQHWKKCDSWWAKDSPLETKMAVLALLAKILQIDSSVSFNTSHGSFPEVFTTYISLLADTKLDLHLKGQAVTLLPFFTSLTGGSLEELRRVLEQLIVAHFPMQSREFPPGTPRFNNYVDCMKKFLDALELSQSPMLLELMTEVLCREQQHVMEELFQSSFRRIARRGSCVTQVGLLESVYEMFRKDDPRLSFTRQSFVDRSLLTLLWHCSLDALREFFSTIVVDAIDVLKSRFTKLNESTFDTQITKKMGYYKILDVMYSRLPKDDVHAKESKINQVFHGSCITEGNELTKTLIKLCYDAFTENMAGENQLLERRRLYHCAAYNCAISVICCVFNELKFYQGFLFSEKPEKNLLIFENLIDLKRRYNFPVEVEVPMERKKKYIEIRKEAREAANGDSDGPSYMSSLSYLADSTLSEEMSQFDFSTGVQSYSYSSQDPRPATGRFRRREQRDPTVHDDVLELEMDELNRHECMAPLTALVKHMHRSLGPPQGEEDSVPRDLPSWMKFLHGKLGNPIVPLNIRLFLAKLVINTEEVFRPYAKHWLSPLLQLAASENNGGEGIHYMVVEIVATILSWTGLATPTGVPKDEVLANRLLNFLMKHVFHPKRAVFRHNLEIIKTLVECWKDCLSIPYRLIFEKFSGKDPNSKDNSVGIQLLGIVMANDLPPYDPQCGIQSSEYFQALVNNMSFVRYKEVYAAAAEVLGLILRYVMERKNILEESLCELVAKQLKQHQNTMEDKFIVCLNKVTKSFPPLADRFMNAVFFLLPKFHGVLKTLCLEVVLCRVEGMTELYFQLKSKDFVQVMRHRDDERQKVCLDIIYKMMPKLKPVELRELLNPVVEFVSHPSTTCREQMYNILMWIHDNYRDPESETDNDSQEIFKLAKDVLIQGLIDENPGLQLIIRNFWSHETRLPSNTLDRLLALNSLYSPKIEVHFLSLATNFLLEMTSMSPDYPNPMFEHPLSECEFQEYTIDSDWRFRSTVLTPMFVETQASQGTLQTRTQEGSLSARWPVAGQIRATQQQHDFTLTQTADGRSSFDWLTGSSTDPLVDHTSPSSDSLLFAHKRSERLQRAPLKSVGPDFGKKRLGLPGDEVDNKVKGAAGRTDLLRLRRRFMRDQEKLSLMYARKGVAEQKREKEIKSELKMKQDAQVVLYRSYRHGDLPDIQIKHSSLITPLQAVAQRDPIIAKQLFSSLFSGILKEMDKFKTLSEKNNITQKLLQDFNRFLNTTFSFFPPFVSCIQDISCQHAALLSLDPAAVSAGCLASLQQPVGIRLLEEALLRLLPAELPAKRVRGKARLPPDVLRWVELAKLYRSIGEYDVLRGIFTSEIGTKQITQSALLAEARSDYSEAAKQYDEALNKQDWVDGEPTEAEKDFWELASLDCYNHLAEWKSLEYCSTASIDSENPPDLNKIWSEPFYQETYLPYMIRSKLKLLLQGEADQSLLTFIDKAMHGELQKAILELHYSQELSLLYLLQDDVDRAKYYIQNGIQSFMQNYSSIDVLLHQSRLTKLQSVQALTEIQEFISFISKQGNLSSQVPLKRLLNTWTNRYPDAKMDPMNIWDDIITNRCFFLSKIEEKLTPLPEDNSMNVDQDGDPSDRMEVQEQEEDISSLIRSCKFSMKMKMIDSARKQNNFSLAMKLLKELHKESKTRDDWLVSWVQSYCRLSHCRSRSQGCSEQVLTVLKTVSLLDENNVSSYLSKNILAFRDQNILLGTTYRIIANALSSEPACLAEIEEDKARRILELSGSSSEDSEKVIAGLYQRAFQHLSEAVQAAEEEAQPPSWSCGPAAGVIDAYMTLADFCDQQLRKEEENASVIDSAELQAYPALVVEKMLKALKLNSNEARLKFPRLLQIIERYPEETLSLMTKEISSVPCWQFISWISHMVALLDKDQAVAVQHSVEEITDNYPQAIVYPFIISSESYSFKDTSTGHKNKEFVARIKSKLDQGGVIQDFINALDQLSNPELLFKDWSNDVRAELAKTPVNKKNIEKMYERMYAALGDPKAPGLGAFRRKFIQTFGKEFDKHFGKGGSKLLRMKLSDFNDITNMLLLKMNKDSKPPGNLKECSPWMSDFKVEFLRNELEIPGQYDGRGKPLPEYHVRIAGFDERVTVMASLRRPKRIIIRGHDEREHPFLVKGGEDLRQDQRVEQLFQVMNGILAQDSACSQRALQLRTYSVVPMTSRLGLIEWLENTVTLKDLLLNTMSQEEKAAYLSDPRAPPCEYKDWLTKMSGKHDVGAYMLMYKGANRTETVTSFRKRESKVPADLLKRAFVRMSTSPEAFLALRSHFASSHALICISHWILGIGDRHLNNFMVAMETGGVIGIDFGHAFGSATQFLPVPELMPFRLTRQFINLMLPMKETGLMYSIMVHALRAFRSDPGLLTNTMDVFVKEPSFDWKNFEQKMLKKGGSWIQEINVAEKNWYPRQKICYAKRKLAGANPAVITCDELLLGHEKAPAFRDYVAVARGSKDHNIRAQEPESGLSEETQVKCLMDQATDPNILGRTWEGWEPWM

| IC50 [6] [nM] | SMILES | Ratio (HeLa [8]) | Ratio (HeLa [9]) | further results |
| --- | --- | --- | --- | --- |
| 2 | CC(=O)N1CCN(CCOc2ccc(-c3cccc4c(=O)cc(N5CCOCC5)oc34)c3sc4ccccc4c23)CC1 |  |  | fraction unbound [5]: 0.0049; EC50 [7]: 166 nM |
| 33 | O=C(CCNCCN1CCCCC1)Nc1ccc(-c2cccc3c(=O)cc(N4CCOCC4)oc23)c2sc3ccccc3c12 | 1 | 3.3 |  |
| 55 | CN1CCCN(CC(=O)Nc2ccc(-c3cccc4c(=O)cc(N5CCOCC5)oc34)c3sc4ccccc4c23)CC1 | 1.7 | 7.6 |  |
| 23 | CC(=O)N1CCN(CCC(=O)Nc2ccc(-c3cccc4c(=O)cc(N5CCOCC5)oc34)c3sc4ccccc4c23)CC1 | 0.9 | 1.4 |  |
| 16 | NCCNCC(=O)Nc1ccc(-c2cccc3c(=O)cc(N4CCOCC4)oc23)c2sc3ccccc3c12 | 1.1 | 1.5 |  |
| 7 | O=C(CNCCN1CCNC1=O)Nc1ccc(-c2cccc3c(=O)cc(N4CCOCC4)oc23)c2sc3ccccc3c12 | 1.2 | 1.2 |  |
| 12 | O=C(CNCCN1CCOCC1)Nc1ccc(-c2cccc3c(=O)cc(N4CCOCC4)oc23)c2sc3ccccc3c12 | 1.4 | 4.7 |  |
| 29 | O=C(CCN1CCN(CCO)CC1)Nc1ccc(-c2cccc3c(=O)cc(N4CCOCC4)oc23)c2sc3ccccc3c12 | 1 | 1.2 |  |
| 6 | O=C(CCNCCN1CCNC1=O)Nc1ccc(-c2cccc3c(=O)cc(N4CCOCC4)oc23)c2sc3ccccc3c12 | 1.1 | 0.9 |  |
| 61 | O=C(CNCCN1CCCCC1)Nc1ccc(-c2cccc3c(=O)cc(N4CCOCC4)oc23)c2sc3ccccc3c12 | 1.3 | 9.6 |  |
| 12 | CCN(CC)CCC(=O)Nc1ccc(-c2cccc3c(=O)cc(N4CCOCC4)oc23)c2sc3ccccc3c12 | 1.8 | 5.7 |  |
| 43 | CN1CCCC1CCNCC(=O)Nc1ccc(-c2cccc3c(=O)cc(N4CCOCC4)oc23)c2sc3ccccc3c12 (configuration not stated) | 1.1 | 2.4 |  |
| 41 | O=C(CCN1CCOCC1)Nc1ccc(-c2cccc3c(=O)cc(N4CCOCC4)oc23)c2sc3ccccc3c12 | 2 | 6.1 |  |
| 9 | C[C@@H]1CN(CCC(=O)Nc2ccc(-c3cccc4c(=O)cc(N5CCOCC5)oc34)c3sc4ccccc4c23)C[C@H](C)O1 | 2.4 | 9.3 |  |
| 21 | O=C(CN1CCCCC1)Nc1ccc(-c2cccc3c(=O)cc(N4CCOCC4)oc23)c2sc3ccccc3c12 | 1.2 | 10.4 |  |
| 8 | O=C(CNCCO)Nc1ccc(-c2cccc3c(=O)cc(N4CCOCC4)oc23)c2sc3ccccc3c12 | 1.6 | 6.2 |  |
| 11 | O=C(CCN1CCCCCC1)Nc1ccc(-c2cccc3c(=O)cc(N4CCOCC4)oc23)c2sc3ccccc3c12 | 3.1 | 8.4 |  |
| 22 | O=C(CN1CCCNCC1)Nc1ccc(-c2cccc3c(=O)cc(N4CCOCC4)oc23)c2sc3ccccc3c12 | 1.4 | 1.5 |  |
| 9 | CC(C)N1CCN(CC(=O)Nc2ccc(-c3cccc4c(=O)cc(N5CCOCC5)oc34)c3sc4ccccc4c23)CC1 | 1.7 | 12.9 |  |
| 11 | O=C(CN1CCOCC1)Nc1ccc(-c2cccc3c(=O)cc(N4CCOCC4)oc23)c2sc3ccccc3c12 | 3.9 | 12.8 |  |
| 7 | CN1CCN(CCOc2ccc(-c3cccc4c(=O)cc(N5CCOCC5)oc34)c3sc4ccccc4c23)CC1 | 3.1 | 5.1 |  |
| 12 | NCC(=O)Nc1ccc(-c2cccc3c(=O)cc(N4CCOCC4)oc23)c2sc3ccccc3c12 | 2.5 | 9 |  |
| 29 | O=C(CCN1CCN(CCOCCO)CC1)Nc1ccc(-c2cccc3c(=O)cc(N4CCOCC4)oc23)c2sc3ccccc3c12 | 1.1 | 1 |  |

Continued, molecule first:

| SMILES | IC50 [6] [nM] | Ratio (HeLa [8]) | Ratio (HeLa [9]) | further results |
| --- | --- | --- | --- | --- |
| O=c1cc(N2CCOCC2)oc2c(-c3ccccc3)cccc12 [LY-294002] |  |  |  | IC50 [1]: 2800 nM; IC50 [2]: > 10000 nM; IC50 [3]: > 10000 nM; IC50 [4]: 220 nM |
| CC(C)N1CCN(C(=O)COc2ccc(-c3cccc4c(=O)cc(N5CCOCC5)oc34)c3sc4ccccc4c23)CC1 | 16 | 1.3 | 3.1 |  |
| CCN(CC)CC(=O)Nc1ccc(-c2cccc3c(=O)cc(N4CCOCC4)oc23)c2sc3ccccc3c12 | 84 | 1.2 | 3.7 |  |
| O=C(CNCC1CCCO1)Nc1ccc(-c2cccc3c(=O)cc(N4CCOCC4)oc23)c2sc3ccccc3c12 (configuration not stated) | 14 | 1.7 | 7.7 |  |
| C[C@@H]1CN(CCOc2ccc(-c3cccc4c(=O)cc(N5CCOCC5)oc34)c3sc4ccccc4c23)C[C@H](C)O1 | 10 | 1.1 | 3.2 |  |
| C[C@@H]1CN(C(=O)COc2ccc(-c3cccc4c(=O)cc(N5CCOCC5)oc34)c3sc4ccccc4c23)C[C@H](C)O1 | 61 | 0.9 | 1 |  |
| CCN1CCCC1CNCCC(=O)Nc1ccc(-c2cccc3c(=O)cc(N4CCOCC4)oc23)c2sc3ccccc3c12 (configuration not stated) | 49 | 1.2 | 1.7 |  |
| COCCNCC(=O)Nc1ccc(-c2cccc3c(=O)cc(N4CCOCC4)oc23)c2sc3ccccc3c12 | 7 | 1.2 | 5.9 |  |
| O=c1cc(N2CCOCC2)oc2c(-c3ccc(OCCNCCN4CCOCC4)c4c3sc3ccccc34)cccc12 | 7 | 1.4 | 10.1 |  |
| O=c1cc(N2CCOCC2)oc2c(-c3ccc(OCCN4CCOCC4)c4c3sc3ccccc34)cccc12 | 8 | 1.5 | 6.4 |  |
| O=C(CN(CCO)CCO)Nc1ccc(-c2cccc3c(=O)cc(N4CCOCC4)oc23)c2sc3ccccc3c12 | 6 | 1.1 | 1.9 |  |
| O=c1cc(N2CCOCC2)oc2c(-c3ccc(OCCNc4cccnc4)c4c3sc3ccccc34)cccc12 | 2 | 0.9 | 1 |  |
| CCN(CC(=O)Nc1ccc(-c2cccc3c(=O)cc(N4CCOCC4)oc23)c2sc3ccccc3c12)Cc1ccncc1 | 8 | 1.5 | 14.1 |  |
| CN1CCCN(C(=O)COc2ccc(-c3cccc4c(=O)cc(N5CCOCC5)oc34)c3sc4ccccc4c23)CC1 | 44 | 1.1 | 2 |  |
| CN(C)CCN(C)C(=O)COc1ccc(-c2cccc3c(=O)cc(N4CCOCC4)oc23)c2sc3ccccc3c12 | 53 | 1.4 | 2.1 |  |
| COc1ccc(CNCCC(=O)Nc2ccc(-c3cccc4c(=O)cc(N5CCOCC5)oc34)c3sc4ccccc4c23)cc1 | 9 | 1.7 | 7.2 |  |
| COC(=O)[C@H](CO)NC(=O)COc1ccc(-c2cccc3c(=O)cc(N4CCOCC4)oc23)c2sc3ccccc3c12 | 6 | 1.5 | 6.1 |  |
| O=C(CNCc1ccncc1)Nc1ccc(-c2cccc3c(=O)cc(N4CCOCC4)oc23)c2sc3ccccc3c12 | 8 | 1.4 | 5.5 |  |
| CC(C)N1CCN(CCOc2ccc(-c3cccc4c(=O)cc(N5CCOCC5)oc34)c3sc4ccccc4c23)CC1 | 3 | 1.6 | 6.3 |  |
